Tests used:
[1] = Octanol-phosphate buffer partition coefficient, log D of the compound at pH 7.4; assay type: physicochemical
Method in brief: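 Radioiodinated tracer partitioned between n-octanol and PBS at pH 7.4; log D reported as mean ± SD.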

Blood [2] = experiment: Biodistribution in Kunming mouse blood at 1 uCi, iv after 2 mins by gamma counting; assay type: ADME, organism-based; conditions: in vivo
Method in brief: (§1)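 125I-labeled tracer given intravenously to normal mice. Organs and blood were sampled at 2, 15, 30, 60, 120 and 240 min after injection. Uptake is expressed as % ID/g, averaged over 5 mice ± SD.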

Blood [3] = experiment: Biodistribution in Kunming mouse blood at 1 uCi, iv after 15 mins by gamma counting; assay type: ADME, organism-based; conditions: in vivo, 0.25 h; method in brief: as §1
Blood [4] = experiment: Biodistribution in Kunming mouse blood at 1 uCi, iv after 30 mins by gamma counting; assay type: ADME, organism-based; conditions: in vivo, 0.5 h; method in brief: as §1
Blood [5] = experiment: Biodistribution in Kunming mouse blood at 1 uCi, iv after 60 mins by gamma counting; assay type: ADME, organism-based; conditions: in vivo, 1 h; method in brief: as §1
Blood [6] = experiment: Biodistribution in Kunming mouse blood at 1 uCi, iv after 120 mins by gamma counting; assay type: ADME, organism-based; conditions: in vivo, 2 h; method in brief: as §1
Blood [7] = experiment: Biodistribution in Kunming mouse blood at 1 uCi, iv after 240 mins by gamma counting; assay type: ADME, organism-based; conditions: in vivo, 4 h; method in brief: as §1
Brain [8] = experiment: Biodistribution in Kunming mouse brain at 1 uCi, iv after 2 mins by gamma counting; assay type: ADME, organism-based; conditions: in vivo; method in brief: as §1
Brain [9] = experiment: Biodistribution in Kunming mouse brain at 1 uCi, iv after 15 mins by gamma counting; assay type: ADME, organism-based; conditions: in vivo, 0.25 h; method in brief: as §1
Brain [10] = experiment: Biodistribution in Kunming mouse brain at 1 uCi, iv after 30 mins by gamma counting; assay type: ADME, organism-based; conditions: in vivo, 0.5 h; method in brief: as §1
Brain [11] = experiment: Biodistribution in Kunming mouse brain at 1 uCi, iv after 60 mins by gamma counting; assay type: ADME, organism-based; conditions: in vivo, 1 h; method in brief: as §1
Brain [12] = experiment: Biodistribution in Kunming mouse brain at 1 uCi, iv after 120 mins by gamma counting; assay type: ADME, organism-based; conditions: in vivo, 2 h; method in brief: as §1
Brain [13] = experiment: Biodistribution in Kunming mouse brain at 1 uCi, iv after 240 mins by gamma counting; assay type: ADME, organism-based; conditions: in vivo, 4 h; method in brief: as §1
Heart [14] = experiment: Biodistribution in Kunming mouse heart at 1 uCi, iv after 2 mins by gamma counting; assay type: ADME, organism-based; conditions: in vivo; method in brief: as §1
Heart [15] = experiment: Biodistribution in Kunming mouse heart at 1 uCi, iv after 15 mins by gamma counting; assay type: ADME, organism-based; conditions: in vivo, 0.25 h; method in brief: as §1
Heart [16] = experiment: Biodistribution in Kunming mouse heart at 1 uCi, iv after 30 mins by gamma counting; assay type: ADME, organism-based; conditions: in vivo, 0.5 h; method in brief: as §1
Heart [17] = experiment: Biodistribution in Kunming mouse heart at 1 uCi, iv after 60 mins by gamma counting; assay type: ADME, organism-based; conditions: in vivo, 1 h; method in brief: as §1
Heart [18] = experiment: Biodistribution in Kunming mouse heart at 1 uCi, iv after 120 mins by gamma counting; assay type: ADME, organism-based; conditions: in vivo, 2 h; method in brief: as §1
Heart [19] = experiment: Biodistribution in Kunming mouse heart at 1 uCi, iv after 240 mins by gamma counting; assay type: ADME, organism-based; conditions: in vivo, 4 h; method in brief: as §1
Liver [20] = experiment: Biodistribution in Kunming mouse liver at 1 uCi, iv after 2 mins by gamma counting; assay type: ADME, organism-based; conditions: in vivo; method in brief: as §1
Liver [21] = experiment: Biodistribution in Kunming mouse liver at 1 uCi, iv after 15 mins by gamma counting; assay type: ADME, organism-based; conditions: in vivo, 0.25 h; method in brief: as §1
Liver [22] = experiment: Biodistribution in Kunming mouse liver at 1 uCi, iv after 30 mins by gamma counting; assay type: ADME, organism-based; conditions: in vivo, 0.5 h; method in brief: as §1
Liver [23] = experiment: Biodistribution in Kunming mouse liver at 1 uCi, iv after 60 mins by gamma counting; assay type: ADME, organism-based; conditions: in vivo, 1 h; method in brief: as §1
Liver [24] = experiment: Biodistribution in Kunming mouse liver at 1 uCi, iv after 120 mins by gamma counting; assay type: ADME, organism-based; conditions: in vivo, 2 h; method in brief: as §1
Liver [25] = experiment: Biodistribution in Kunming mouse liver at 1 uCi, iv after 240 mins by gamma counting; assay type: ADME, organism-based; conditions: in vivo, 4 h; method in brief: as §1
Spleen [26] = experiment: Biodistribution in Kunming mouse spleen at 1 uCi, iv after 2 mins by gamma counting; assay type: ADME, organism-based; conditions: in vivo; method in brief: as §1
Spleen [27] = experiment: Biodistribution in Kunming mouse spleen at 1 uCi, iv after 15 mins by gamma counting; assay type: ADME, organism-based; conditions: in vivo, 0.25 h; method in brief: as §1
Spleen [28] = experiment: Biodistribution in Kunming mouse spleen at 1 uCi, iv after 30 mins by gamma counting; assay type: ADME, organism-based; conditions: in vivo, 0.5 h; method in brief: as §1
Spleen [29] = experiment: Biodistribution in Kunming mouse spleen at 1 uCi, iv after 60 mins by gamma counting; assay type: ADME, organism-based; conditions: in vivo, 1 h
Method in brief: (§2)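 Radioiodinated tracers given intravenously to normal mice; organs taken at 2, 15, 30, 60, 120 and 240 min after injection. Uptake expressed as % ID/g, mean ± SD of 5 mice; stomach values carry a table footnote.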

Spleen [30] = experiment: Biodistribution in Kunming mouse spleen at 1 uCi, iv after 120 mins by gamma counting; assay type: ADME, organism-based; conditions: in vivo, 2 h; method in brief: as §1
Spleen [31] = experiment: Biodistribution in Kunming mouse spleen at 1 uCi, iv after 240 mins by gamma counting; assay type: ADME, organism-based; conditions: in vivo, 4 h; method in brief: as §1
Lung [32] = experiment: Biodistribution in Kunming mouse lung at 1 uCi, iv after 2 mins by gamma counting; assay type: ADME, organism-based; conditions: in vivo; method in brief: as §1
Lung [33] = experiment: Biodistribution in Kunming mouse lung at 1 uCi, iv after 15 mins by gamma counting; assay type: ADME, organism-based; conditions: in vivo, 0.25 h; method in brief: as §1
Lung [34] = experiment: Biodistribution in Kunming mouse lung at 1 uCi, iv after 30 mins by gamma counting; assay type: ADME, organism-based; conditions: in vivo, 0.5 h; method in brief: as §1
Lung [35] = experiment: Biodistribution in Kunming mouse lung at 1 uCi, iv after 60 mins by gamma counting; assay type: ADME, organism-based; conditions: in vivo, 1 h; method in brief: as §1
Lung [36] = experiment: Biodistribution in Kunming mouse lung at 1 uCi, iv after 120 mins by gamma counting; assay type: ADME, organism-based; conditions: in vivo, 2 h; method in brief: as §1
Lung [37] = experiment: Biodistribution in Kunming mouse lung at 1 uCi, iv after 240 mins by gamma counting; assay type: ADME, organism-based; conditions: in vivo, 4 h; method in brief: as §1
Kidney [38] = experiment: Biodistribution in Kunming mouse kidney at 1 uCi, iv after 2 mins by gamma counting; assay type: ADME, organism-based; conditions: in vivo; method in brief: as §1
Kidney [39] = experiment: Biodistribution in Kunming mouse kidney at 1 uCi, iv after 15 mins by gamma counting; assay type: ADME, organism-based; conditions: in vivo, 0.25 h; method in brief: as §1
Kidney [40] = experiment: Biodistribution in Kunming mouse kidney at 1 uCi, iv after 30 mins by gamma counting; assay type: ADME, organism-based; conditions: in vivo, 0.5 h; method in brief: as §1
Kidney [41] = experiment: Biodistribution in Kunming mouse kidney at 1 uCi, iv after 60 mins by gamma counting; assay type: ADME, organism-based; conditions: in vivo, 1 h; method in brief: as §1
Kidney [42] = experiment: Biodistribution in Kunming mouse kidney at 1 uCi, iv after 120 mins by gamma counting; assay type: ADME, organism-based; conditions: in vivo, 2 h; method in brief: as §1
Kidney [43] = experiment: Biodistribution in Kunming mouse kidney at 1 uCi, iv after 240 mins by gamma counting; assay type: ADME, organism-based; conditions: in vivo, 4 h; method in brief: as §1
Stomach [44] = experiment: Biodistribution in Kunming mouse stomach assessed per organ at 1 uCi, iv after 2 mins by gamma counting; assay type: ADME, organism-based; conditions: in vivo; method in brief: as §2
Stomach [45] = experiment: Biodistribution in Kunming mouse stomach assessed per organ at 1 uCi, iv after 15 mins by gamma counting; assay type: ADME, organism-based; conditions: in vivo, 0.25 h; method in brief: as §2
Stomach [46] = experiment: Biodistribution in Kunming mouse stomach assessed per organ at 1 uCi, iv after 30 mins by gamma counting; assay type: ADME, organism-based; conditions: in vivo, 0.5 h; method in brief: as §2
Stomach [47] = experiment: Biodistribution in Kunming mouse stomach assessed per organ at 1 uCi, iv after 60 mins by gamma counting; assay type: ADME, organism-based; conditions: in vivo, 1 h; method in brief: as §2
Stomach [48] = experiment: Biodistribution in Kunming mouse stomach assessed per organ at 1 uCi, iv after 120 mins by gamma counting; assay type: ADME, organism-based; conditions: in vivo, 2 h; method in brief: as §2
Stomach [49] = experiment: Biodistribution in Kunming mouse stomach assessed per organ at 1 uCi, iv after 240 mins by gamma counting; assay type: ADME, organism-based; conditions: in vivo, 4 h; method in brief: as §2
Muscle tissue [50] = experiment: Biodistribution in Kunming mouse muscle at 1 uCi, iv after 2 mins by gamma counting; assay type: ADME, organism-based; conditions: in vivo; method in brief: as §1
Muscle tissue [51] = experiment: Biodistribution in Kunming mouse muscle at 1 uCi, iv after 15 mins by gamma counting; assay type: ADME, organism-based; conditions: in vivo, 0.25 h; method in brief: as §1
Muscle tissue [52] = experiment: Biodistribution in Kunming mouse muscle at 1 uCi, iv after 30 mins by gamma counting; assay type: ADME, organism-based; conditions: in vivo, 0.5 h; method in brief: as §1
Muscle tissue [53] = experiment: Biodistribution in Kunming mouse muscle at 1 uCi, iv after 60 mins by gamma counting; assay type: ADME, organism-based; conditions: in vivo, 1 h; method in brief: as §1
Muscle tissue [54] = experiment: Biodistribution in Kunming mouse muscle at 1 uCi, iv after 120 mins by gamma counting; assay type: ADME, organism-based; conditions: in vivo, 2 h; method in brief: as §1
Muscle tissue [55] = experiment: Biodistribution in Kunming mouse muscle at 1 uCi, iv after 240 mins by gamma counting; assay type: ADME, organism-based; conditions: in vivo, 4 h; method in brief: as §1

COc1ccc(/C=C/C(=O)n2ccc3cc([125I])ccc32)cc1
logD [1]: 2.32
Drug uptake (Blood [2]): 13.91 % ID/g
Drug uptake (Blood [3]): 5.82 % ID/g
Drug uptake (Blood [4]): 4.9 % ID/g
Drug uptake (Blood [5]): 3.79 % ID/g
Drug uptake (Blood [6]): 3.12 % ID/g
Drug uptake (Blood [7]): 2.78 % ID/g
Drug uptake (Brain [8]): 2.19 % ID/g
Drug uptake (Brain [9]): 2.29 % ID/g
Drug uptake (Brain [10]): 1.6 % ID/g
Drug uptake (Brain [11]): 1.04 % ID/g
Drug uptake (Brain [12]): 0.42 % ID/g
Drug uptake (Brain [13]): 0.21 % ID/g
Drug uptake (Heart [14]): 12.64 % ID/g
Drug uptake (Heart [15]): 3.52 % ID/g
Drug uptake (Heart [16]): 2.45 % ID/g
Drug uptake (Heart [17]): 1.53 % ID/g
Drug uptake (Heart [18]): 1.21 % ID/g
Drug uptake (Heart [19]): 1.17 % ID/g
Drug uptake (Liver [20]): 24.76 % ID/g
Drug uptake (Liver [21]): 18.05 % ID/g
Drug uptake (Liver [22]): 14.05 % ID/g
Drug uptake (Liver [23]): 12.3 % ID/g
Drug uptake (Liver [24]): 9.3 % ID/g
Drug uptake (Liver [25]): 7.65 % ID/g
Drug uptake (Spleen [26]): 6 % ID/g
Drug uptake (Spleen [27]): 8.04 % ID/g
Drug uptake (Spleen [28]): 7.12 % ID/g
Drug uptake (Spleen [29]): 7.16 % ID/g
Drug uptake (Spleen [30]): 6.18 % ID/g
Drug uptake (Spleen [31]): 4.45 % ID/g
Drug uptake (Lung [32]): 21.76 % ID/g
Drug uptake (Lung [33]): 11.13 % ID/g
Drug uptake (Lung [34]): 9.05 % ID/g
Drug uptake (Lung [35]): 6.39 % ID/g
Drug uptake (Lung [36]): 4.31 % ID/g
Drug uptake (Lung [37]): 2.95 % ID/g
Drug uptake (Kidney [38]): 12.01 % ID/g
Drug uptake (Kidney [39]): 9.31 % ID/g
Drug uptake (Kidney [40]): 8.21 % ID/g
Drug uptake (Kidney [41]): 5.71 % ID/g
Drug uptake (Kidney [42]): 4.21 % ID/g
Drug uptake (Kidney [43]): 4.05 % ID/g
Drug uptake (Stomach [44]): 0.71 %ID
Drug uptake (Stomach [45]): 4.06 %ID
Drug uptake (Stomach [46]): 4.92 %ID
Drug uptake (Stomach [47]): 5 %ID
Drug uptake (Stomach [48]): 5.31 %ID
Drug uptake (Stomach [49]): 4.14 %ID
Drug uptake (Muscle tissue [50]): 2.73 % ID/g
Drug uptake (Muscle tissue [51]): 2.62 % ID/g
Drug uptake (Muscle tissue [52]): 1.63 % ID/g
Drug uptake (Muscle tissue [53]): 1.3 % ID/g
Drug uptake (Muscle tissue [54]): 0.65 % ID/g
Drug uptake (Muscle tissue [55]): 0.92 % ID/g

From ChEMBL document CHEMBL1828568, “Novel imaging agents for β-amyloid plaque based on the N-benzoylindole core” (Bioorg Med Chem Lett, 2011)
